Compound activity (PubChem BioAssay)
OX1R antag-1: blocks the human orexin 1 receptor; O43613; CHO/OX1R cells, Fluo-8 calcium fluorescence, orexin A; inhibition, % at 5 µM; 0.43% of 330,000 active; AID 434989;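 active means inhibition above its plate's threshold, mean inhibition of all tested compounds on the plate plus 3 SD, cut at about 37% in these data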;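 further: 0% = orexin A challenge wells and 100% = SB-334867-A antagonist wells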
GalR3 antag: blocks the human galanin receptor 3. O60755. HEK293 GalR3-CNG cAMP membrane potential fluorescence; galR3 body fused to GalR1 C-terminus. inhibition, % at 3 µM. 0.44% of 360,000 active;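 active means inhibition above the screen-wide average plus 3 SD, cut at about 13% in these data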;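 further: forskolin and galanin both at EC90 stimulate the cells; cAMP rise reported by CNG channel membrane potential dye signal; 0% = forskolin plus galanin with DMSO and 100% = forskolin alone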
Target sequence (O60755 1-299 limits assumed): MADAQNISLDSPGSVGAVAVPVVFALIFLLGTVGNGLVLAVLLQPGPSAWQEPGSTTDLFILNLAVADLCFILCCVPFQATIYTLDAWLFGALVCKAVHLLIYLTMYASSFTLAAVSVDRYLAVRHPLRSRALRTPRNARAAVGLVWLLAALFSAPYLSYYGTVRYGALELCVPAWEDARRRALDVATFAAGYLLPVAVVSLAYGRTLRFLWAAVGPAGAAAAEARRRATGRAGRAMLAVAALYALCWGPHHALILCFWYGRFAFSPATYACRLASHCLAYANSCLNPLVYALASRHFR
OX1R antag-2: blocks the human orexin 1 receptor | AID 485270 | 1.8% of 330,000 active | OX1R-expressing cells, FRET antagonist read-out | O43613 | inhibition, % at 6.6 µM; in the data active means inhibition mostly above about 38%, no sharp cut-off; inactive means mostly below about 40%;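 further: 0% = agonist challenge alone and 100% = reference antagonist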
CHO parental Ca: signal in parental CHO cells, OX1R antagonist counter-screen. parental CHO-K1, ATP-induced calcium, Fluo-8 fluorescence. inhibition, % at 5.6 µM. 0.63% of 330,000 active. AID 463079;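 active means inhibition above that plate's mean sample inhibition plus 3 SD, cut at about 26% in these data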;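 further: 0% = ATP-challenged DMSO wells and 100% = DMSO wells without ATP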
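Material – parental CHO cells · Reagent – ATP stimulus · Compound – single nominal dose of 5.6 µM per compound · Detection – Fluo-8 fluorescence · Read-out basis – percent inhibition of calcium signal · Controls – ATP-challenged DMSO wells low, unchallenged DMSO wells high · Repeats – no replicates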
GPR7 antagonist: antagonists of human GPR7 (neuropeptides B/W receptor 1); GPR7-expressing cells, fluorescence antagonist assay; inhibition, % at 4.4 µM; 1.1% of 290,000 active; AID 1861; in the data active means inhibition above about 16%, passing the limit was not always enough;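 further: cells stimulated with the agonist NPW; 0% = agonist with vehicle and 100% = vehicle without agonist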
Target sequence (P48145 whole entry, looked up): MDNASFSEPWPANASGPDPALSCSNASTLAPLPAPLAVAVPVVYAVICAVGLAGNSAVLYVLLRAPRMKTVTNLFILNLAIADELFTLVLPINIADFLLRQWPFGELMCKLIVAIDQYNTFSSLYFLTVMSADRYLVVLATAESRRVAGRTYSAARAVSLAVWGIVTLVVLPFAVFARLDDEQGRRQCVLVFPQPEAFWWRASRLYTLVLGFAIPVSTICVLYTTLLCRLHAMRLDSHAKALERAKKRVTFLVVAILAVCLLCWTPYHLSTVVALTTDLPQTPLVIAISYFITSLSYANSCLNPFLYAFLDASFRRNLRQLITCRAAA
Numbers without * were called inactive. This is a sample that favours compounds with a hit; in the whole collection about 3.1% have one here.

`O=C(O)CCCNc1cc(N2CCC3(CC2)OCCO3)c2noc3c2c1C(=O)c1ccccc1-3` gave OX1R antag-1 0, OX1R antag-2 65*, CHO parental Ca -11 and GPR7 antagonist -10.
For COc1ccc(C(=O)Nc2cc(OC)ccc2OC)cc1 the results were OX1R antag-1 -24, GalR3 antag 2, OX1R antag-2 27, CHO parental Ca -15 and GPR7 antagonist 2.
`CC(c1ccc(F)cc1)n1c(-c2ccc3ccccc3n2)n[nH]c1=S` (stereo not drawn) gave OX1R antag-1 -14, GalR3 antag -1, OX1R antag-2 6, CHO parental Ca -10 and GPR7 antagonist -13.
Screening Oc1ccc(Cl)cc1C=Nc1ccccc1Br returned OX1R antag-1 4, GalR3 antag -2, OX1R antag-2 9, CHO parental Ca 0 and GPR7 antagonist -9.
Screening CCCNC(=S)N1CCN(c2nc(-c3ccc(C)cc3)cs2)CC1 returned OX1R antag-1 1, GalR3 antag -10, OX1R antag-2 32, CHO parental Ca 53* and GPR7 antagonist -10.
OC1CCC(NC(=S)Nc2ccc(SC(F)F)cc2)CC1 (stereo not drawn) was read as OX1R antag-1 5, GalR3 antag -6, OX1R antag-2 11, CHO parental Ca 20 and GPR7 antagonist 3.
Screening COc1ccc(-c2ccc(C(=O)NCc3ccc(F)c(F)c3)c3occc23)c(C)c1 returned GalR3 antag -3.
`Cc1cc(/C=C2\SC(=S)N(Cc3ccco3)C2=O)c(C)n1-c1cccnc1` gave GalR3 antag 0 and GPR7 antagonist -2.
`O=S(=O)(/C(=C/c1ccc(C(F)(F)F)cc1)c1nc2ccccc2[nH]1)c1ccccc1` gave OX1R antag-1 -3, GalR3 antag 0, OX1R antag-2 13, CHO parental Ca 6 and GPR7 antagonist 26*.
`O=[N+]([O-])c1ccc(S(=O)(=O)N2CCN(C3CCN(Cc4ccccc4)CC3)CC2)cc1` gave OX1R antag-1 -12, GalR3 antag -7, OX1R antag-2 63*, CHO parental Ca -15 and GPR7 antagonist 0.
For CC1Cc2ccccc2N1C(=O)CCNS(=O)(=O)c1cccc2nsnc12 (stereo not drawn) the results were OX1R antag-1 5, GalR3 antag 2, OX1R antag-2 60*, CHO parental Ca -27 and GPR7 antagonist 4.
For Cc1ccccc1NC(=O)C1(NC(=O)c2cccc(N3C(=O)CSC3c3ccccc3)c2)CCCCC1 (stereo not drawn) the results were OX1R antag-1 -34, GalR3 antag -4, OX1R antag-2 13, CHO parental Ca -36 and GPR7 antagonist 20*.
Screening c1ccc(-c2c(-c3ccccc3)n(Cc3ccco3)c3ncnc(NCCCn4ccnc4)c23)cc1 returned OX1R antag-1 21, GalR3 antag -4, OX1R antag-2 53*, CHO parental Ca 28 and GPR7 antagonist 7.
For Cc1ccc(C(C)C)c(OCCNC(=O)c2ccccc2O)c1 the results were OX1R antag-1 -24, GalR3 antag -8, OX1R antag-2 14, CHO parental Ca -11 and GPR7 antagonist -17.
`O=C(CSc1nc2ccccc2c(=O)n1-c1ccccc1)NCc1ccc2c(c1)OCO2` gave OX1R antag-1 -10, GalR3 antag -3, OX1R antag-2 23, CHO parental Ca -19 and GPR7 antagonist 5.
`CC1(C)CSC(=NCCc2ccccc2)N1C(=O)c1ccc(C#N)cc1` gave OX1R antag-1 -12, GalR3 antag -2, OX1R antag-2 14, CHO parental Ca -9 and GPR7 antagonist 20*.
For CC1CCC(C(C)C)C(OC(=O)CSc2nccc(=O)[nH]2)C1 (stereo not drawn) the results were OX1R antag-1 -10, GalR3 antag -2, OX1R antag-2 12, CHO parental Ca -3 and GPR7 antagonist -8.
`Cc1ccc(Br)cc1S(=O)(=O)N1CCN(c2ccccc2)CC1` gave OX1R antag-1 -21, GalR3 antag -6, OX1R antag-2 1, CHO parental Ca 36* and GPR7 antagonist -3.
For CCOc1ccc2noc3c2c1C(=O)c1ccccc1-3 the results were OX1R antag-1 32, GalR3 antag -1, OX1R antag-2 50, CHO parental Ca 28 and GPR7 antagonist -3.
O=C(NCC(=O)N1CCN(Cc2ccccc2)CC1)c1cc(Cl)cc([N+](=O)[O-])c1 was read as OX1R antag-1 -11, GalR3 antag -6, OX1R antag-2 34* and CHO parental Ca -2.
CCOC(=O)c1c(-c2ccc(OC)cc2)csc1NC(=O)CNCc1ccco1 was read as OX1R antag-1 -8, OX1R antag-2 46*, CHO parental Ca -20 and GPR7 antagonist -10.
Cc1ccc[n+](-c2nc([O-])sc2/C=N/Nc2ccc([N+](=O)[O-])cc2)c1 was read as OX1R antag-1 -13, GalR3 antag 0, OX1R antag-2 23, CHO parental Ca -15 and GPR7 antagonist -17.
Screening COc1ccc(/C=C2\N=C(SC)NC2=O)cc1 returned OX1R antag-1 12, GalR3 antag -5, OX1R antag-2 21, CHO parental Ca -3 and GPR7 antagonist 14.
`CS(=O)(=O)Nc1cccc(-c2cc(NC=O)c3ncc(-c4ccc(F)cc4)n3c2)c1` gave GalR3 antag -6.
`COCCCNC(=O)Cn1cnc2c(OCc3ccccc3)ncnc21` gave OX1R antag-1 -11, GalR3 antag -6, OX1R antag-2 0 and CHO parental Ca -8.
COC(=O)c1ccc(/C=C(\C#N)c2nc3ccccc3s2)cc1 was read as OX1R antag-1 56*, GalR3 antag -4, OX1R antag-2 8, CHO parental Ca 49* and GPR7 antagonist -4.
For O=C(CNC(=O)c1ccccc1)N/N=C/c1ccc([N+](=O)[O-])s1 the results were OX1R antag-1 -11, GalR3 antag -4, OX1R antag-2 47*, CHO parental Ca -10 and GPR7 antagonist -16.
Screening COc1ccc(/C=C/C(=O)c2ccccc2)c(OC)c1 returned OX1R antag-1 -15, GalR3 antag -9, OX1R antag-2 14, CHO parental Ca -11 and GPR7 antagonist -4.
Screening COc1ccc(S(=O)(=O)N2CCN(c3ncccn3)CC2)cc1OC returned OX1R antag-1 -12, GalR3 antag -5, OX1R antag-2 4, CHO parental Ca -7 and GPR7 antagonist 21.
O=C(O)CN1C(=O)c2ccc(Oc3ccc([N+](=O)[O-])cc3)cc2C1=O was read as OX1R antag-1 11, GalR3 antag -8, OX1R antag-2 53*, CHO parental Ca -1 and GPR7 antagonist -10.
For Cc1ccc(CN2CCC(CNC(=O)Nc3ccccc3F)CC2)cc1 the results were OX1R antag-1 -14, GalR3 antag -8, OX1R antag-2 -4, CHO parental Ca -9 and GPR7 antagonist -5.
Cc1ccn2c(=O)nc(SCC(=O)NC3CCCC3)nc2c1 was read as OX1R antag-1 -6, GalR3 antag -4, OX1R antag-2 -1 and CHO parental Ca -6.
For O=C(CSc1cccc[n+]1[O-])Nc1cc(Cl)ccc1[N+](=O)[O-] the results were OX1R antag-1 3, GalR3 antag -4, OX1R antag-2 38* and CHO parental Ca 4.
For O=C(NCc1ccccc1)c1ccc(-c2ccccc2F)o1 the results were OX1R antag-1 -12, GalR3 antag -9, OX1R antag-2 59*, CHO parental Ca 4 and GPR7 antagonist -9.
`C=CCNC(=O)NC(=O)c1csc([N+](=O)[O-])c1` gave OX1R antag-1 -18, GalR3 antag -2, OX1R antag-2 46*, CHO parental Ca 4 and GPR7 antagonist 0.
